# High-throughput results from PubChem.
# CHOP UPR activ: activators of apoptotic arm of unfolded protein response (CHOP); CHO-CHOP luciferase reporter, UPR activation, luminescence; percent of tunicamycin response over DMSO baseline; activation, % at 10 µM; actives 0.34% (n = 330,000);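 active = at 10 µM dose, activation of 40% or more, normalized to positive control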;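 also: 100% = tunicamycin at 10 µg/mL and 0% = DMSO alone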
#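 Assay system: CHO cells with stable CHOP pathway luciferase reporter; Buffer or medium: F12 plus 10% serum; Times: 16-18 h cell attachment, then 6 h compound exposure, 37 °C; Signal: luciferase luminescence; Read-out basis: percent activation relative to tunicamycin control; Control set: tunicamycin high control, DMSO low control.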
# NOD2-RIPK2 inh: blocks binding of human NOD2 to RIPK2 | CHO BLA complementation NOD2-RIPK2, CCF4 ratio | inhibition, % at 4.98 µM | actives 0.38% (n = 360,000) | AID 624267; in the data active = inhibition above about 21%;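 also: 0% = vehicle only and 100% = reference blocker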
# Target sequence (O43353 whole entry, looked up): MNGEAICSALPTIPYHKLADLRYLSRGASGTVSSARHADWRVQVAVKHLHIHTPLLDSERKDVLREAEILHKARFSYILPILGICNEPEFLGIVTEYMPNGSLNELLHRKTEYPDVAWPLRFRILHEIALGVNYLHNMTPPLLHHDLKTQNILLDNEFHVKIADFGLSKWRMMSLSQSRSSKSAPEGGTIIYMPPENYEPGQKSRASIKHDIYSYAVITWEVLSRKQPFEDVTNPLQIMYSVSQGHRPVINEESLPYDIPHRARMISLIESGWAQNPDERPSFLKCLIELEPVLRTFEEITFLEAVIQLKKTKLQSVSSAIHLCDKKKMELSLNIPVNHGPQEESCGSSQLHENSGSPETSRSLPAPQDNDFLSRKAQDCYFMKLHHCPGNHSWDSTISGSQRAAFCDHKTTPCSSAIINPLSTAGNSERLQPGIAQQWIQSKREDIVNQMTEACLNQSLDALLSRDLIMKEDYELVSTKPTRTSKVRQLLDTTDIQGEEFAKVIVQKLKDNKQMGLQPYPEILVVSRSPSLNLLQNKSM
# TLR9-MyD88 inh: TLR9-MyD88 interaction inhibition; Q9NR96+Q99836; CHO BLA complementation TLR9-MyD88, CCF4 FRET ratio; inhibition, % at 4.98 µM; actives 0.21% (n = 340,000); AID 504734;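 active = inhibition above the mean over all tested compounds plus 3 SD, cut at about 21% in these data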;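 also: 0% = DMSO only wells and 100% = clavulanate BLA inhibitor control wells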
# CHOP inhibitor: blocks CHOP induction under ER stress | inhibition, % at 10 µM | actives 3.8% (n = 220,000) | AID 2732 | CHO-K1 CHOP-promoter luciferase, tunicamycin-induced, 15-18 h;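 active = compounds that reduced the stress-induced luciferase reporter signal by more than about 70% of percent inhibition, limit read from the data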;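 also: 0% = tunicamycin plus vehicle and 100% = wells without tunicamycin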
# TLR4 MyD88 comp: inhibitors of human TLR4-MyD88 binding. AID 861. actives 0.18% (n = 200,000). inhibition, % at 8.4 µM. HeLa CL3-4 TLR4/MyD88 BLA complementation, FRET ratio; in the data active = inhibition above about 25%;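 also: 0% = vehicle and 100% = reference inhibitor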
# UPR XBP1 act: activators of adaptive arm of unfolded protein response (XBP1). CHO-XBP1 luciferase reporter, IRE1-XBP1 UPR activation, luminescence; percent of tunicamycin response, DMSO as zero. activation, % at 20 µM. actives 0.33% (n = 330,000);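 active = versus positive control, 20 µM dose yields 30% or more activation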;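 also: 100% = tunicamycin at 10 µg/mL and 0% = DMSO only wells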
#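 Material: CHO-XBP1 cells stably carrying IRE1-XBP1-driven luciferase reporter / Amount: 1000 cells per well / Compound: 20 µM, 1% DMSO / Times: 6 h treatment, 37 °C / Detection: luciferase luminescence / Measure: % activation of reporter signal versus tunicamycin and DMSO controls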
# The depositor's hits bear a star; / = no result given. Many of the other results were omitted from the sample, so hits are more common in it than they were.
SMILES,CHOP UPR activ,NOD2-RIPK2 inh,TLR9-MyD88 inh,CHOP inhibitor,TLR4 MyD88 comp,UPR XBP1 act
COc1ccccc1Cc1c(-c2ccccc2)nc2ccc(Cl)cn12,/,7,/,/,/,/
CC1CCc2nc(N)c(C#N)c(-c3cccn3C)c2C1 (stereo not given),3,-5,-7,71*,-1,2
CN1CCN(c2ncnc3c2ncn3[C@H]2CN(Cc3ccc4c(c3)OCO4)C[C@@H](CO)O2)CC1,/,-7,/,/,/,/
Cc1nc2cc(-c3cccc(F)c3)nn2c(C)c1CCC(=O)NC(C)CCc1ccco1 (stereo not given),-6,-8,13,82*,-2,-5
O=c1[nH]c(C2CCCN(S(=O)(=O)c3ccc(F)cc3)C2)nc2c1nnn2Cc1ccccc1 (stereo not given),2,1,3,90*,7,1
Cc1onc(-c2ccccc2)c1C(=O)OCC(=O)c1ccc(F)cc1,/,-12,0,/,/,/
Cc1cccc(CS(=O)(=O)Cc2ccc(C(=O)NC(C)c3ccccc3)o2)c1 (stereo not given),1,2,-3,/,/,-1
Cc1ccc(C(=O)O/N=C(\N)c2ccccc2)c(Cl)c1,-10,2,-9,72*,/,-12
COc1ccc(S(=O)(=O)NCCSCc2cccc(C)c2)cc1Br,2,4,-1,85*,-9,-2
CC(C)COC(=O)N1CCCCC1c1cc(C(=O)Nc2ccccc2)no1 (stereo not given),/,2,/,/,/,/
CCOCCCNC(=O)c1c[nH]c2c(CC)cccc2c1=O,-1,-5,-3,-8,-25,4
Cc1ccc(Nc2nc(CSc3nnc(-c4cccs4)o3)cs2)cc1,5,-5,2,86*,5,3
COC(=O)C1=C(C)N=c2s/c(=C3\C(=O)Nc4ccccc43)c(=O)n2C1c1ccccc1 (stereo not given),1,/,/,79*,8,10
C(COC1CC2CC1C1C2CC2OC21)OC1CC2CC1C1C2CC2OC21 (stereo not given),/,-6,-9,/,/,/
Cc1cc2c(cc1C)CSC(c1ccc(O)cc1)SC2,-1,-2,10,90*,5,-1
O=C(NC(=S)Nc1nc(-c2ccccc2)cs1)c1cccs1,3,3,2,74*,-4,0
C=CCn1c(SCC(=O)NCCCC)nc2scc(-c3ccco3)c2c1=O,-1,-1,3,93*,-7,-1
CCOC(=O)C1CCCN(Cc2c(Cl)cccc2Cl)C1 (stereo not given),-1,-4,-5,71*,4,-1
Cc1cc(/C=C\c2ccccc2)nc2ccccc12,3,1,5,31,-3,6
Cc1ccccc1NC(=O)CSc1nc(COc2ccccc2)nc2ccccc12,0,13,1,26,-9,-3
Cc1nc2ccc(C(C(F)(F)F)(C(F)(F)F)C(F)(F)F)cc2[nH]1,1,-11,3,73*,7,-2
CCc1c(C)sc(NC(=O)C2CC2)c1C(=O)OC(C)C,0,-5,-1,81*,-8,-4
CC(C)CNC(=O)CSc1nnc(-c2ccccn2)n1Cc1ccccc1,-3,3,-3,71*,-1,-2
COc1ccccc1CNC(=O)C1CCCN1S(=O)(=O)c1ccc2c(c1)C(C)(C)C(=O)N2C (stereo not given),/,2,/,/,/,/
CCc1ccc(/C=C/C(=O)C2C(=O)c3ccccc3C2=O)cc1,-2,-1,-2,90*,4,-2
SMILES,CHOP UPR activ,NOD2-RIPK2 inh,TLR9-MyD88 inh,CHOP inhibitor,TLR4 MyD88 comp,UPR XBP1 act
Cc1ccc(N2CCN(C(=O)c3ccccc3Br)CC2)c(C)c1,0,0,7,87*,-7,0
Cc1ccc(S(=O)(=O)N2C3CCCCC3O[C@H]2CC(=O)OCc2ccccc2)cc1 (stereo not given in full),/,-8,/,/,/,/
C#CCOCCOCCOCCNc1nc(N2CCN(C(=O)CCCCCCCCCCNC(=O)[C@H]([C@@H](C)CC)n3cc(CCCCCN)nn3)CC2)nc(N2CCN(C(=O)CCCCCCCCCCNC(=O)[C@H]([C@@H](C)CC)n3cc(CCCCN=C(N)N)nn3)CC2)n1,3,69*,75*,/,/,27
Cc1c(C(=O)Nc2nnc(SCc3ccccc3Cl)s2)cccc1[N+](=O)[O-],1,-8,-6,78*,10,-1
N#Cc1cc(O)c(-n2nnc3ccccc32)cc1C#N,-2,2,0,-15,6,-2
CCOC(=O)C1=C(C)NC(C)=C(C(=O)OCC)C1c1ccccc1/C=C/C(=O)OC(C)(C)C,7,/,/,/,/,39*
CN(C)c1nc(=NCc2cccs2)ss1,/,1,3,/,/,/
C=CCNCCCOc1ccc(Cl)cc1C(C)(C)C,-1,5,1,72*,2,5
Fc1ccccc1CNc1ncnc2sccc12,2,-24,-2,/,/,3
O=C(C#Cc1ccccc1)c1ccc([N+](=O)[O-])cc1,30,4,-4,111*,3,-2
O=C(O)C1CN(CCCP(=O)(O)O)CCN1 (stereo not given),/,/,/,-16,/,/
COc1cc(CNc2ccc3[nH]c(=O)[nH]c3c2)ccc1OCc1ccc(C)cc1,13,-24,-10,/,/,1
CCCn1c(=O)c(C(=O)NNS(=O)(=O)c2ccc(C)cc2)c(O)c2ccccc21,0,0,-7,90*,3,-1
CC1(Cc2cc(Cl)ccc2C(F)(F)F)C(=O)Nc2cc(-c3ccccc3Cl)ccc21 (stereo not given),/,2,/,/,/,/
c1ccc2c(c1)ncn2CCCOc1ccc2c(c1)CCC2,2,6,0,51,-12,5
Cc1[nH]c2ccccc2c1/C=C/c1nc2ccccc2c(=O)[nH]1,8,5,-2,76*,/,6
